Results as given in PMC9041536 (RSC Advances, 2021).
pIC50: −log10 of the molar value.

What was measured:
[1] = tested on: human neuroblastoma (SH-SY5Y); assay: SRB cytotoxicity assay, SH-SY5Y; format: cell-based; conditions: for pIC50: Homo sapiens, SH-SY5Y, 72 h, read-out: Cytotoxicity (IC50) SH-SY5Y
[2] = SRB cytotoxicity assay, normal cell line CL; format: cell-based; conditions: human, CL cells (normal liver hepatic cell line)
[3] = tested on: human lung carcinoma (A-549); assay: SRB cytotoxicity assay, A-549; format: cell-based; conditions: A549, 72 h, read-out: Cytotoxicity (IC50) A-549
[4] = tested on: human intrahepatic cholangiocarcinoma (KKU-M213); assay: SRB cytotoxicity assay, KKU-M213; format: cell-based; conditions: KKU-M213, 72 h, read-out: Cytotoxicity (IC50) KKU-M213
[5] = tested on: human mammary gland adenocarcinoma (MDA-MB-231); assay: SRB cytotoxicity assay, MDA-MB-231; format: cell-based; conditions: MDA-MB-231, 72 h, read-out: Cytotoxicity (IC50) MDA-MB-231
[6] = tested on: human colorectal adenocarcinoma (HT-29); assay: SRB cytotoxicity assay, HT-29; format: cell-based; conditions: HT-29, 72 h, read-out: Cytotoxicity (IC50) HT-29
[7] = tested on: human squamous cell carcinoma (FaDu); assay: SRB cytotoxicity assay, FaDu; format: cell-based; conditions: 72 h, read-out: Cytotoxicity (IC50) FaDu
[8] = tested on: six cancer cell lines, KKU-M213, FaDu, HT-29, MDA-MB-231, A-549, and SH-SY5Y; assay: SRB cytotoxicity assay, all tested cancer cell lines; format: cell-based, human; conditions: for Cytotoxicity (in words): under tested concentrations (0.1–50 μM)
Method in brief: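 Sulforhodamine B assay, slightly modified, with ellipticine as positive control. Compounds were in 10% DMSO and tested over 0.1–50 μM. Cells exposed for 72 h at 37 °C, 5% CO2, humidified. Fixed with 10% TCA, stained with 0.4% SRB, unbound dye washed off with 1% acetic acid, bound dye solubilised in 10 mM Tris base (pH 10.5). A510 read. IC50 is the concentration giving 50% growth inhibition.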

[9] = tested on: E. coli (ATCC 25922); assay: Agar well diffusion method, E. coli; format: cell-based; conditions: Escherichia coli, ATCC25922, read-out: zone of inhibition E. coli
Method in brief: (§1)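 Bacteria swabbed onto Mueller–Hinton agar, then 6 mm wells cut with a sterile cork borer. Each well received 20 µL of test compound dissolved in DMSO at 5 mg mL−1. Plates held 30 min in a refrigerator for diffusion, then incubated at 37 °C for 16–20 h. Inhibition zone measured in mm. Negative control: 10% DMSO.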

[10] = tested on: S. aureus (ATCC 25923); assay: Agar well diffusion method, S. aureus; format: cell-based; conditions: Staphylococcus aureus, ATCC25923, read-out: zone of inhibition S. aureus
Method in brief: as §1

[11] = tested on: P. aeruginosa (ATCC 27853); assay: Agar well diffusion method, P. aeruginosa; format: cell-based; conditions: Pseudomonas aeruginosa, ATCC27853, read-out: zone of inhibition P. aeruginosa
Method in brief: as §1

## C=CCOc1c(C)c(O)c(C(=O)/C=C/c2ccccc2)c(OC)c1C [Compound 2i, 2′-Hydroxy-4′-allyloxy-6′-methoxy-3′,5′-dimethylchalcone]
[1]
  pIC50: 4.55
[2]
  IC50 at 72 h: 31.7 µM
[3]
  pIC50: 4.44
[4]
  pIC50: 4.51
[5]
  pIC50: 4.41
[6]
  pIC50: 4.46
[7]
  pIC50: 4.54

## CCCCCCCC(=O)Oc1c(C)c(O)c(C(=O)/C=C/c2ccccc2)c(OC)c1C [Compound 2c, 2′-Hydroxy-4′-capryloyloxy-6′-methoxy-3′,5′-dimethylchalcone]
[1]
  pIC50: 4.74
[2]
  IC50 at 72 h: 25.2 µM
[3]
  pIC50: < 4.30
[4]
  pIC50: 4.61
[5]
  pIC50: 4.59
[6]
  pIC50: 4.57
[7]
  pIC50: 4.69

## CCCC(=O)Oc1c(C)c(O)c(C(=O)/C=C/c2ccccc2)c(OC)c1C [Compound 2a, 2′-Hydroxy-4′-butyryloxy-6′-methoxy-3′,5′-dimethylchalcone]
[1]
  pIC50: 4.56
[2]
  IC50 at 72 h: 32.8 µM
[3]
  pIC50: < 4.30
[4]
  pIC50: 4.52
[5]
  pIC50: 4.42
[6]
  pIC50: 4.45
[7]
  pIC50: 4.51

## Cc1c2ccncc2c(C)c2c1[nH]c1ccccc12 [Ellipticine, reference compound]
[1]
  pIC50: 5.58
[2]
  IC50 at 72 h: 2.07 µM
[3]
  pIC50: 5.94
[4]
  pIC50: 5.62
[5]
  pIC50: 5.55
[6]
  pIC50: 5.67
[7]
  pIC50: 5.69

## CCCCCC(=O)Oc1c(C)c(O)c(C(=O)/C=C/c2ccccc2)c(OC)c1C [Compound 2b, 2′-Hydroxy-4′-caproyloxy-6′-methoxy-3′,5′-dimethylchalcone]
[1]
  pIC50: 5.28
[1]; ratio of IC50 on normal cell (CL) divided by that on cancer cell
  Selectivity Index (SI) SH-SY5Y: 4.53
[2]
  IC50 at 72 h: 23.5 µM
[3]
  pIC50: 4.60
[4]
  pIC50: 4.67
[5]
  pIC50: 4.74
[6]
  pIC50: 4.57
[7]
  pIC50: 4.72

## COc1c(C)c(OS(=O)(=O)c2ccc3ccccc3c2)c(C)c(O)c1C(=O)/C=C/c1ccccc1 [Compound 2n, 2′-Hydroxy-4′-(2-naphthalenesulfonyl)oxy-6′-methoxy-3′,5′-dimethylchalcone]
[1]
  pIC50: 4.79
[2]
  IC50 at 72 h: 30.4 µM
[3]
  pIC50: < 4.30
[4]
  pIC50: 4.56
[5]
  pIC50: 4.40
[6]
  pIC50: 4.61
[7]
  pIC50: 4.68

## COc1c(C)c(OC(=O)c2ccc(C)cc2)c(C)c(O)c1C(=O)/C=C/c1ccccc1 [Compound 2l, 2′-Hydroxy-4′-(p-toluoyloxy)-6′-methoxy-3′,5′-dimethylchalcone]
[1]
  pIC50: 4.81
[2]
  IC50 at 72 h: 25.4 µM
[3]
  pIC50: 4.65
[4]
  pIC50: 4.54
[5]
  pIC50: 4.60
[6]
  pIC50: 4.57
[7]
  pIC50: 4.66

## COc1c(C)c(OC(C)=O)c(C)c(O)c1C(=O)/C=C/c1ccccc1 [Compound 2f, 2′-Hydroxy-4′-acetyloxy-6′-methoxy-3′,5′-dimethylchalcone]
[1]
  pIC50: 4.54
[2]
  IC50 at 72 h: 31 µM
[3]
  pIC50: < 4.30
[4]
  pIC50: 4.37
[5]
  pIC50: 4.39
[6]
  pIC50: 4.41
[7]
  pIC50: 4.44

## COc1c(C)c(OC)c(C(=O)/C=C/c2ccccc2)c(OC)c1C [Compound 5g, 2′,4′,6′-Trimethoxy-3′,5′-dimethylchalcone]
[1]
  pIC50: 4.90
[2]
  IC50 at 72 h: 18.7 µM
[3]
  pIC50: 4.64
[4]
  pIC50: 4.63
[8]; Homo sapiens, read-out: IC50 on all tested cancer cell lines
  pIC50: 4.53 to 4.90
[8]
  Cytotoxicity (in words): moderate cytotoxicity
[5]
  pIC50: 4.53
[6]
  pIC50: 4.66
[7]
  pIC50: 4.71

## COc1c(C)c(OC(=O)c2ccccc2)c(C)c(O)c1C(=O)/C=C/c1ccccc1 [Compound 2k, 2′-Hydroxy-4′-benzoyloxy-6′-methoxy-3′,5′-dimethylchalcone]
[1]
  pIC50: 4.69
[2]
  IC50 at 72 h: > 50 µM
[3]
  pIC50: 4.38
[4]
  pIC50: < 4.30
[5]
  pIC50: < 4.30
[6]
  pIC50: 4.49
[7]
  pIC50: 4.42

## CCCCCCCCCC(=O)Oc1c(C)c(O)c(C(=O)/C=C/c2ccccc2)c(OC)c1C [Compound 2d, 2′-Hydroxy-4′-caprinoyloxy-6′-methoxy-3′,5′-dimethylchalcone]
[1]
  pIC50: 4.61
[2]
  IC50 at 72 h: 41.9 µM
[3]
  pIC50: < 4.30
[4]
  pIC50: < 4.30
[5]
  pIC50: 4.44
[6]
  pIC50: < 4.30
[7]
  pIC50: 4.46

## COc1c(C)c(OC(C)=O)c(C)c(OC(C)=O)c1C(=O)/C=C/c1ccccc1 [Compound 5f, 2′,4′-Diacetyloxy-6′-methoxy-3′,5′-dimethylchalcone]
[1]
  pIC50: 4.73
[2]
  IC50 at 72 h: 27.4 µM
[3]
  pIC50: 4.81
[4]
  pIC50: 4.55
[8]
  Cytotoxicity (in words): poor cytotoxicity
[5]
  pIC50: 4.53
[6]
  pIC50: 4.44
[7]
  pIC50: 4.47

## COc1c(C)c(OCc2ccccc2)c(C)c(O)c1C(=O)/C=C/c1ccccc1 [Compound 2h, 2′-Hydroxy-4′-benzyloxy-6′-methoxy-3′,5′-dimethylchalcone]
[1]
  pIC50: 4.78
[2]
  IC50 at 72 h: 22.6 µM
[3]
  pIC50: 5.00
[4]
  pIC50: 4.63
[5]
  pIC50: 4.57
[6]
  pIC50: 4.56
[7]
  pIC50: 4.85

## COc1c(C)c(O)c(C)c(O)c1C(=O)/C=C/c1ccccc1 [DMC, 2′,4′-Dihydroxy-6′-methoxy-3′,5′-dimethylchalcone]
[9]
  zone of inhibition at 5 µg/mL: 8 mm
[1]
  pIC50: 4.88
[2]
  IC50 at 72 h: 15.6 µM
[3]
  pIC50: 4.70
[4]
  pIC50: 4.53
[5]
  pIC50: 4.42
[10]
  zone of inhibition at 5 µg/mL: 9 mm
[11]
  zone of inhibition at 5 µg/mL: 8 mm
[6]
  pIC50: 4.41
[7]
  pIC50: 4.43
